{
  "source": "paper PMC7138392",
  "about": "(Industrial Crops and Products, 2019)",
  "test": "Cytotoxicity in MDCK cells",
  "type": "cell-based, Canine",
  "details": "dog",
  "procedure,_shortened": "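MDCK cells (1 × 10^5/well) grown 24 h at 37 °C, 5% CO2, then washed twice with PBS pH 7.20. Exposed to test compound at 100 to 3.12 μM in p-MEM for 72 h at 37 °C, 5% CO2. Fixed, stained with 0.40% crystal violet in methanol, A490 read. Viability expressed relative to untreated cell control; CC50 by regression. Triplicate.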",
  "data": [
    {"compound": "CCC(CC)O[C@@H]1C=C(C(=O)O)C[C@H](N)[C@H]1NC(C)=O", "note": "[OC, Oseltamivir carboxylate]", "values": [
      {"measurement": "CC50 at 72 h", "result": "> 100", "unit": "µM"}
    ]}
  ]
}
